Results: ChEMBL document CHEMBL5131507, “Identification of histone deacetylase 10 (HDAC10) inhibitors that modulate autophagy in transformed cells” (Eur J Med Chem, 2022)
Calls of active or inactive are those of the source. The rule behind the calls is not given here.

Assays:
Histone deacetylase 1 [1] = biological target: T1, Histone deacetylase 1 (Homo sapiens, UniProt Q13547); test: Inhibition of recombinant human HDAC1 using ZMAL (Z-(Ac)Lys-AMC as substrate incubated for 20 mins at 1 uM and measured by homogenous fluorescence assay relative to control
Histone deacetylase 1 [2] = biological target: T1, Histone deacetylase 1; test: Inhibition of recombinant human HDAC1 using ZMAL (Z-(Ac)Lys-AMC as substrate incubated for 20 mins at 10 uM and measured by homogenous fluorescence assay relative to control
Histone deacetylase 8 = biological target: T2, Histone deacetylase 8 (Homo sapiens, UniProt Q9BY41); test: Inhibition of recombinant human HDAC8 using H2N-Arg- His-Lys(Ac)-Lys(Ac)-AMC as substrate incubated for 90 mins and measured after 20 mins by fluorescence assay
T2 sequence (Q9BY41 whole entry): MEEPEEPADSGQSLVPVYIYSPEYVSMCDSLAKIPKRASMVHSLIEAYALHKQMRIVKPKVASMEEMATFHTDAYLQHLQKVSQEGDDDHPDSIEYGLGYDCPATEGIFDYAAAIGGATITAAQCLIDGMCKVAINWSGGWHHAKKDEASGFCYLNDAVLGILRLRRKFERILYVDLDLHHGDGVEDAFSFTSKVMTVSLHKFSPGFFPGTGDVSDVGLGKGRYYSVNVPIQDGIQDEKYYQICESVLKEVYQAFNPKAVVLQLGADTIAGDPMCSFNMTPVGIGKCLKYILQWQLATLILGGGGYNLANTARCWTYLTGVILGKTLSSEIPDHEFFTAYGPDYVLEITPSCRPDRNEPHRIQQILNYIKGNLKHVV
In short: (§1)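 Recombinant hHDAC8 run per a commercial fluorometric HDAC8 kit protocol. Substrate H2N-Arg-His-Lys(Ac)-Lys(Ac)-AMC at 50 μM with enzyme and rising inhibitor concentrations, 90 min at 37 °C. Stop solution with inhibitor plus trypsin added, developed 20 min at 37 °C. Read at Ex 355/Em 460 nm.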

[3] = biological target: T3, Protein deacetylase HDAC6 (Homo sapiens, UniProt Q9UBN7); test: Inhibition of recombinant human HDAC6 using ZMAL (Z-(Ac)Lys-AMC as substrate incubated for 20 mins and measured by homogenous fluorescence assay
T3 sequence (Q9UBN7 whole entry): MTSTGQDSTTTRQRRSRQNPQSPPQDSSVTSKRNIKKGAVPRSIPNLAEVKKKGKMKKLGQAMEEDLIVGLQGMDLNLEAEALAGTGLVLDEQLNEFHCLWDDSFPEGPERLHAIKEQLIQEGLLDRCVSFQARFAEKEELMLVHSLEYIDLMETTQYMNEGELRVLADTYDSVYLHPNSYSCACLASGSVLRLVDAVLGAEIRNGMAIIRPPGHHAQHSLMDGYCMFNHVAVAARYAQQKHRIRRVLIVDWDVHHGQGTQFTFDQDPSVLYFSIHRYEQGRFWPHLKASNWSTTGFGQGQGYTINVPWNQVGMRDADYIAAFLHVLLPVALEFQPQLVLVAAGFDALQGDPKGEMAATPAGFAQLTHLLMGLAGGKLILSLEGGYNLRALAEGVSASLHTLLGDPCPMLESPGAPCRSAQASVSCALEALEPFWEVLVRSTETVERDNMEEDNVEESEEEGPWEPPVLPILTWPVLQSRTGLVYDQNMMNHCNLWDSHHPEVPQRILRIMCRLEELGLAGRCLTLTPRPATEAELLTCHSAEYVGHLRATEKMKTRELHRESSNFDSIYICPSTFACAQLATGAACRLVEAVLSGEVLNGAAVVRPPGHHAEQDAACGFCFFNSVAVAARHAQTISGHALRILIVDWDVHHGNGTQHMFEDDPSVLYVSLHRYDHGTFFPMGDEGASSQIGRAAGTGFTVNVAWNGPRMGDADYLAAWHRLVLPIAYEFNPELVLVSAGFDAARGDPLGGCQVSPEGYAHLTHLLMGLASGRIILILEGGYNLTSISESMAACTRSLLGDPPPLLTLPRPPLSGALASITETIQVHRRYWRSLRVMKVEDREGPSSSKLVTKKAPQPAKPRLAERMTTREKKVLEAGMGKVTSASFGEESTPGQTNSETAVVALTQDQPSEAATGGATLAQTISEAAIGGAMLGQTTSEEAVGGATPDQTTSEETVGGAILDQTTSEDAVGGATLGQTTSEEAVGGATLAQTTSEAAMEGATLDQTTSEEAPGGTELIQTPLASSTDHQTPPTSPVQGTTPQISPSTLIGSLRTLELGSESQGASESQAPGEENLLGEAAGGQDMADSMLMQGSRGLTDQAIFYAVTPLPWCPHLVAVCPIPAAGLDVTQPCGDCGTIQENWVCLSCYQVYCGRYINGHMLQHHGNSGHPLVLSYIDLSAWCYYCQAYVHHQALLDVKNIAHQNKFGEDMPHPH

HEK293 = test: Cytotoxicity against human HEK293 cells assessed as cell viability at 50 uM measured after 24 hrs by Alamar Blue assay; format: toxicity, cell-based; settings: hek293, 24 h
[4] = biological target: T4, Polyamine deacetylase HDAC10 (Danio rerio, UniProt F1QCV2); test: Inhibition of zebra fish HDAC10 using Ac-spermidine-AMC as substrate incubated for 25 mins and measured by fluorescence assay
T4 sequence (F1QCV2 whole entry): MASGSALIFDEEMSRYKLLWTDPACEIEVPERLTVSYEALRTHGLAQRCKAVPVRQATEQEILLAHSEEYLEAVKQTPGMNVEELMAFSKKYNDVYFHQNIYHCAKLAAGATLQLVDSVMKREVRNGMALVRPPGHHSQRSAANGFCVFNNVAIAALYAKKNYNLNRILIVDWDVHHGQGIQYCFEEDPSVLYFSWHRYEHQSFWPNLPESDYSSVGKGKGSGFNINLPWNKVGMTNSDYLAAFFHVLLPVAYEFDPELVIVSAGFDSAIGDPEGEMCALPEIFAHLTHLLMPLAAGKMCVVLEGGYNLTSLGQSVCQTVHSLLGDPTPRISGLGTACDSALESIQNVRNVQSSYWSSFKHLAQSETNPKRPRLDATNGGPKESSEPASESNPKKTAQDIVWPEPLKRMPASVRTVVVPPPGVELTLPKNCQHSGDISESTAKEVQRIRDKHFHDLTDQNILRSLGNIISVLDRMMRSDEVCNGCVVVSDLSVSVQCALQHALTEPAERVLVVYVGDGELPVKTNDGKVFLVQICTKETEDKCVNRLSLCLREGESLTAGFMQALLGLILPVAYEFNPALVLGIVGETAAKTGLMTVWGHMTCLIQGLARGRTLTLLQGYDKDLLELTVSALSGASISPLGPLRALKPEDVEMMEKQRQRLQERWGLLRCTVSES
In short: (§2)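 Ac-spermidine-AMC at 10.5 μM final in pH 7.9 phosphate buffer (NaCl, EDTA, glycerol, Mesna, Tween 20); inhibitors in DMSO. 25 min at 25 °C, stopped with NDA in borate pH 9.5. Read at Ex 330/Em 390 nm; IC50 by nonlinear regression.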

MV4-11 [5] = test: Induction of autophagy in human MV4-11 cells assessed as slight increase in HDAC10 at 2 to 15 uM measured by immunoblotting method; format: functional, cell-based; settings: dose 2-15 µM
[6] = biological target: T5, Protein deacetylase HDAC6 (Homo sapiens) (UniProt Q9UBN7); test: Inhibition of HDAC6 in human MV4-11 cells assessed as fold-induction of tubulin acetylation at 15 uM measured by immunoblotting method; format: cell-based
T5 sequence (whole entry): T3 sequence (Q9UBN7 whole entry)
In short: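 MV4–11 cells treated 24 h with 2–15 μM test compounds or 0.5 μM marbostat-100 as HDAC6 reference, with solvent control. Whole-cell lysates immunoblotted for acetylated tubulin-α, β-actin as loading control. Blots quantified and expressed as fold change over untreated cells; n = 2.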

[7] = biological target: T5, Protein deacetylase HDAC6 (Homo sapiens); test: Inhibition of recombinant human HDAC6 using ZMAL (Z-(Ac)Lys-AMC as substrate incubated for 20 mins at 1 uM and measured by homogenous fluorescence assay relative to control
[8] = biological target: T5, Protein deacetylase HDAC6 (Homo sapiens); test: Inhibition of recombinant human HDAC6 using ZMAL (Z-(Ac)Lys-AMC as substrate incubated for 20 mins at 10 uM and measured by homogenous fluorescence assay relative to control
Histone deacetylase 1 [9] = biological target: T1, Histone deacetylase 1; test: Inhibition of recombinant human HDAC1 using ZMAL (Z-(Ac)Lys-AMC as substrate incubated for 20 mins and measured by homogenous fluorescence assay
[10] = biological target: T6, Histone deacetylase 8 (Homo sapiens) (UniProt Q9BY41); test: Inhibition of recombinant human HDAC8 using H2N-Arg- His-Lys(Ac)-Lys(Ac)-AMC as substrate incubated for 90 mins at 1 uM and measured after 20 mins by fluorescence assay relative to control; in short: as §1
T6 sequence (whole entry): T2 sequence (Q9BY41 whole entry)

[11] = biological target: T7, Polyamine deacetylase HDAC10 (Danio rerio) (UniProt F1QCV2); test: Inhibition of zebra fish HDAC10 using Ac-spermidine-AMC as substrate incubated for 25 mins at 1 uM and measured by fluorescence assay relative to control; in short: as §2
T7 sequence (whole entry): T4 sequence (F1QCV2 whole entry)

[12] = biological target: T7, Polyamine deacetylase HDAC10 (Danio rerio); test: Inhibition of zebra fish HDAC10 using Ac-spermidine-AMC as substrate incubated for 25 mins at 10 uM and measured by fluorescence assay relative to control; in short: as §2
MV4-11 [13] = test: Induction of autophagy in human MV4-11 cells assessed as increase in autophagic vesicles at 2 to 15 uM measured by cyto-ID green staining based flow cytometry assay; format: functional, cell-based; settings: dose 2-15 µM
In short: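 MV4-11 cells exposed 2–15 μM for 24 h at 37 °C, 5% CO2, with 10 μM chloroquine added to all samples; solvent-treated control. Harvested, PBS-washed, stained with Cyto-ID Green (1:1000 in phenol-red-free RPMI with 5% FCS, 30 min, 37 °C), washed twice, read by flow cytometry. n = 3; two-way ANOVA.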

SK-N-BE(2)-C = test: Induction of autophagy in human SK-N-BE(2)-C cells assessed as increase in lysosomal compartment measured by pH-dependent LysoTracker DND-99 fluorescence assay; format: functional, cell-based
In short: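 SK-N-BE(2)-C neuroblastoma cells seeded at 1.5 × 10^5 per well, treated 24 h, then stained 1 h with 50 nM LysoTracker Red DND-99 in medium under standard culture conditions. Washed in ice-cold phenol-red-free RPMI, trypsinized 3 min at 37 °C, pelleted, resuspended in ice-cold phenol-red-free RPMI before measurement.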

[14] = biological target: T6, Histone deacetylase 8 (Homo sapiens); test: Inhibition of recombinant human HDAC8 using H2N-Arg- His-Lys(Ac)-Lys(Ac)-AMC as substrate incubated for 90 mins at 10 uM and measured after 20 mins by fluorescence assay relative to control; in short: as §1

T1 sequence (Q13547 whole entry): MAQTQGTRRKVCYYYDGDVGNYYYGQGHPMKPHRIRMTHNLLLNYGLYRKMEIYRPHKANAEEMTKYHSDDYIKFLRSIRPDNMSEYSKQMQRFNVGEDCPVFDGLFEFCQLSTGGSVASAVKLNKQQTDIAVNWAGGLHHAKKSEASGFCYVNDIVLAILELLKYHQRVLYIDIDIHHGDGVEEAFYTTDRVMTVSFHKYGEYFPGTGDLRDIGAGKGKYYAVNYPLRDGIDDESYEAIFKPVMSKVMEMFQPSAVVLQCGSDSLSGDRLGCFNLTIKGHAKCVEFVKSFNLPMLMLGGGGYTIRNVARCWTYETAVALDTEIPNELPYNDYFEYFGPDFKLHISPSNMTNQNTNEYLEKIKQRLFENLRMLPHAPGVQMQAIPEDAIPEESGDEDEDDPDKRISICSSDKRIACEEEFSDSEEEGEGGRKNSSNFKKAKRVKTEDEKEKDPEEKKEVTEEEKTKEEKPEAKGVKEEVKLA

| SMILES | inhibition (Histone deacetylase 1 [1]) [%] | inhibition (Histone deacetylase 1 [2]) [%] | IC50 (Histone deacetylase 8) [nM] | IC50 [3] [nM] | Activity (HEK293) [%] | IC50 [4] [nM] | further results |
| --- | --- | --- | --- | --- | --- | --- | --- |
| O=C(NO)c1ccc(CNCc2cccs2)cc1 | 15 | 68 | 3200 | 158 | 71.6 | 106 | – |
| Cn1cc(CN2CCC(/C=C/C(=O)NO)CC2)c2ccccc21 | 12 | 67 | 920 | 2420 | 68.2 | 58 | Activity (MV4-11 [5]): Active; fold change (FC) [6]: 36 |
| CN1CCN(Cc2ccc(C(=O)NO)cc2)CC1 | 6 | 54 | – | 280 | 86.4 | 43 | – |
| O=C(/C=C/C1CCN(Cc2cccc(Cl)c2)CC1)NO | 24 | 67 | – | – | 88.6 | 60 | inhibition [7]: 40%; inhibition [8]: 83% |
| O=C(/C=C/C1CCN(Cc2cccc3ccccc23)CC1)NO | – | – | – | 3700 | 51.6 | 20 | IC50 (Histone deacetylase 1 [9]): 3000 nM; Activity (MV4-11 [5]): Active; fold change (FC) [6]: 36 |
| O=C(/C=C/C1CCN(Cc2ccc(Cl)cc2)CC1)NO | – | – | 950 | 430 | 84.6 | 33 | IC50 (Histone deacetylase 1 [9]): 9000 nM |
| O=C(NO)c1ccc(CN2CCCCC2)cc1 | – | – | – | – | 92.6 | – | inhibition [10]: 5%; inhibition [11]: 4% |
| O=C(/C=C/C1CCN(Cc2ccccc2)CC1)NO | 12 | 62 | – | – | 100.9 | 530 | inhibition [7]: 34%; inhibition [8]: 89% |
| O=C(NO)c1ccc(CNCc2ccccc2)cc1 | 19 | 49 | 3500 | 210 | 77.1 | 37 | – |
| Cc1ccc(CN2CCC(/C=C/C(=O)NO)CC2)cc1 | – | – | – | – | 104.9 | – | inhibition [12]: 23% |
| O=C(NO)c1ccc(CNCc2ccsc2)cc1 | 16 | 50 | 1900 | 177 | 81.5 | 24 | – |
| O=C(/C=C/C1CCN(CCc2c[nH]c3ccccc23)CC1)NO | 7 | 54 | – | 4800 | 77.3 | 29 | Activity (MV4-11 [13]): Active; Activity (SK-N-BE(2)-C): Active |
| O=C(/C=C/C1CCN(Cc2ccc(-c3ccccc3)cc2)CC1)NO | 22 | 56 | – | – | 55 | – | inhibition [7]: 29%; inhibition [10]: 54%; inhibition [12]: 46%; inhibition [14]: 91%; inhibition [8]: 72% |
| O=C(/C=C/C1CCN(CCc2ccccc2)CC1)NO | – | – | – | 4400 | 54.4 | 11 | IC50 (Histone deacetylase 1 [9]): 16000 nM |
| CN1CCc2c(c3ccccc3n2Cc2ccc(C(=O)NO)cc2)C1 [TUBASTATIN A] | – | – | – | – | – | 220 | – |
| O=C(/C=C/C1CCN(Cc2csc3ccccc23)CC1)NO | 29 | 66 | 1300 | 1400 | 88.2 | 62 | – |
